Screening data from PubChem BioAssay.
PolyA inhibitor = blocks polyadenylation in yeast reporter cells | S. cerevisiae SKY197-pL101 polyadenylation reporter, beta-gal luminescence; efflux-impaired pdr1/pdr3 knockout yeast; score 100 = 6 SD above DMSO | activity score, % at 12 µM | hit rate 0.02% among 300,000 | AID 1875;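 active means lowest replicate activity score at least 50, where 100 means six control SD above control mean; inconclusive means lowest score under 50 but half or more replicates reach 50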;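 further: yeast exposed to compound for 9 h at 30 °C; higher score means more reporter readthrough which indicates perturbed polyadenylation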
NLRP3 yeast inh = blocks the NALP3 inflammasome reconstituted in yeast | inhibition, % at 10 µM | Yeast reconstituted NLRP3/ASC/caspase-1, beta-gal luminescence, 24 h | hit rate 0.39% among 330,000;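 active means inhibition of 50% or more; inactive means inhibition below 50%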
Calb FLC = affects C. albicans growth with fluconazole; C. albicans CaCi-2 (fluconazole-resistant clinical isolate) + fluconazole, Alamar Blue growth, 48 h; growth inhibition, % (concentration not given with the values); hit rate 0.57% among 300,000; AID 1979;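 active means growth inhibition above about 58% in most replicates, limit read from the data, passing the limit was not always enough; inconclusive means exactly half the replicates above a set limit; inactive means most replicates below a set limit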;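 further: all wells also contain fluconazole at 8 µg/ml as a sub-toxic cotreatment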
NALP1 inh = inhibitors of NALP1 inflammasome in yeast; S. cerevisiae NALP1/ASC/caspase-1 growth, X-gal OD620, 72 h; inhibition, % at 10 µM; hit rate 0.61% among 280,000; AID 2071; in the data active means inhibition mostly above about 24%, no sharp cut-off; inactive means mostly below about 32%
L major viab = inhibitors of Leishmania major promastigote growth; inhibition, % at 10 µM; Leishmania major promastigotes, resazurin fluorescence viability; hit rate 9% among 200,000; in the data active means inhibition above about 50%;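 further: promastigotes grown with compound for 44 hours at 28 °C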
T cruzi repl = T. cruzi replication inhibition | inhibition, % (no concentration beside the values) | T. cruzi beta-gal in NIH3T3, luminescence, 90 h | AID 1885 | hit rate 1.4% among 300,000;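 active means mean inhibition across valid replicates above about 55%, limit read from the data; inconclusive means mean below that limit but half or more replicates reach it; inactive means mean below it, under half of replicates reach it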;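 further: signal also drops with host cell toxicity which is not excluded here; higher percent means less beta-gal luminescence so fewer parasites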
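Assay system: NIH/3T3 fibroblasts plus reporter T. cruzi. Amount: NIH/3T3 cells, 5,000 per well. Buffer or medium: DMEM, 2% fetal bovine serum. Doses: compound pinned at 50 nL/well, DMSO. Schedule: ≥90 h infection period, 3 h prior cell attachment. Signal: luminescent β-galactosidase signal after 60 min lysis. Read-out: parasite load inhibition, %.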
Numbers stand for hits; - = inactive; ? = inconclusive; . = no result given. The full list was thinned out, with hits kept by preference.

SMILES | PolyA inhibitor | NLRP3 yeast inh | Calb FLC | NALP1 inh | L major viab | T cruzi repl
CN1CCN(CCCOc2ccc(-c3ccccc3)cc2)CC1 | - | - | - | - | . | 56
Cc1nn(Cc2ccc(C(=O)Nc3ccc(Br)c4cccnc34)o2)c(C)c1Br | . | . | . | . | - | .
O=C(/C=C/c1cccc([N+](=O)[O-])c1)Nc1ccccn1 | - | - | - | 23 | - | -
OCCN1CCN(CC(O)COc2ccc(Cl)cc2)CC1 (stereo unspecified) | - | - | - | - | 73.5 | -
CC(C)(C)c1ccc(-c2nc(NCc3cccnc3)c3ccccc3n2)cc1 | - | - | - | - | 79.8 | -
COc1ccc(NC(=O)CSc2nc3ccccc3n2-c2ccccc2)c([N+](=O)[O-])c1 | - | - | - | - | 70 | -
O=[N+]([O-])c1ccc(O)c(/C=N/Nc2nn[nH]n2)c1 | - | - | - | - | - | -
Cc1ccc(NC(=O)C(c2ccccc2)C2CCCC2)cc1 (stereo unspecified) | - | . | - | - | - | -
CCOc1ccc(N(CC(=O)NC2CCCCC2C)S(=O)(=O)c2c(C)noc2C)cc1 (stereo unspecified) | - | - | - | - | . | -
CCOC(=O)COc1ccc(S(=O)(=O)N2CCN(c3ccccc3F)CC2)cc1 | - | - | 103 | - | - | -
Cc1ccc(CNC(=O)C2CCCN(S(=O)(=O)c3ccc(F)cc3)C2)cc1 (stereo unspecified) | - | - | ? | - | . | -
CCCn1c(=N)c(C(=O)NCc2ccc3c(c2)OCO3)cc2c(=O)n3cccc(C)c3nc21 | - | - | - | - | 95.6 | 64.4
CC(=O)c1cc(CN2CCN(CCc3ccccc3)C(CCO)C2)cs1 (stereo unspecified) | - | - | - | - | 77 | -
O=[N+]([O-])c1cc(S(=O)(=O)c2ccc(N3CCCCC3)c([N+](=O)[O-])c2)ccc1N1CCCCC1 | - | - | - | - | 95.2 | -
Cc1cccc2[nH]c3c(N4CCN(C(=O)c5ccco5)CC4)ncnc3c12 | - | - | - | - | 82 | -
COc1ccc(NC(=O)c2nnn(CC(=O)Nc3ccccc3OC)c2N)c(OC)c1 | - | - | - | - | . | -
CN1CCN(c2ccc(C(=O)c3ccccc3)cc2[N+](=O)[O-])CC1 | - | - | - | - | 80.9 | 56.2
COc1cc(CNCCSc2nnnn2C)cc(Br)c1OCc1ccccc1 | - | - | - | - | 56.2 | -
CCCN(CCC)S(=O)(=O)c1ccc(C(=O)N2CCCc3ccccc32)cc1 | - | - | - | - | 63.5 | -
FC(F)(F)c1cccc(-c2noc(CN3CCOCC3)n2)c1 | - | - | - | - | - | -
CN(CC(=O)Nc1ccc(F)c(F)c1)S(=O)(=O)c1cccc2cccnc12 | - | - | - | - | . | -
CCN1CCN(C(=S)c2ccc(Cl)c(Cl)c2)CC1 | - | - | - | - | 90.4 | -
Clc1ccc(CSc2nnc(-c3ccncc3)s2)cc1 | - | - | - | - | . | 59
COCCNC(=O)c1onc(CSc2ccccc2)c1C(=O)NCCOC | - | - | - | . | . | -
Cc1ccnc2c(N3C(=O)C4C5c6ccccc6C(c6ccccc65)C4C3=O)cccc12 (stereo unspecified) | - | - | - | - | 58.2 | -
SMILES | PolyA inhibitor | NLRP3 yeast inh | Calb FLC | NALP1 inh | L major viab | T cruzi repl
O=[N+]([O-])c1ccc(NCCCNS(=O)(=O)c2ccccc2)cc1 | - | - | - | - | - | -
COc1ccc(S(=O)(=O)NCC2CCCN(Cc3cccnc3)C2)cc1 (stereo unspecified) | - | - | - | 32 | - | -
Cc1ccc(SC/C(O)=C(\C#N)c2nc3ccccc3s2)cc1 | - | - | 88 | - | - | -
CCc1cccc(NC(=O)C(NC(=O)C2CCCCC2)C(C)C)c1 (stereo unspecified) | - | - | - | - | - | -
CCOC(=O)c1c(NC(=O)CSc2ncnc3ccccc23)sc(C)c1C | - | - | - | - | 77 | -
O=C(CC1c2ccccc2Oc2ccccc21)Nc1ccccc1C(F)(F)F | - | - | - | - | - | -
Cc1sc2nc(CSCC(=O)Nc3ccccc3C#N)[nH]c(=O)c2c1C | - | - | - | - | - | -
CCc1ccc(/C=C2\Oc3c(ccc(O)c3CN3CCN(CCO)CC3)C2=O)cc1 | - | - | - | - | . | -
CCc1nnc(NC(=O)CCN(c2cc(C)cc(C)c2)S(=O)(=O)c2ccc(Cl)cc2)s1 | - | - | - | - | 79 | -
OC(COc1ccc2c(c1)OCO2)CN1CCc2ccccc2C1 (stereo unspecified) | - | - | - | - | 74.3 | -
C/C(=N\Nc1nc2ccccc2[nH]1)c1ccc(Cl)s1 | - | - | - | - | 90 | -
CC(=NCCc1c(C)[nH]c2ccc(C)cc12)C1=C(O)CC(c2ccccc2)CC1=O (stereo unspecified) | - | - | - | - | 98 | -
